# Compound activity as filed in PubChem.
# In the library only some 1.1% were active in any assay of this set; here they are far more common.
# Tb MetRS inh: Trypanosoma brucei MetRS inhibition | purified T. brucei MetRS, ATP depletion, Kinase-Glo luminescence | inhibition, % at 11.9 µM | hit rate 0.4% among 360,000 | AID 624268;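 active = inhibition above a per-plate cutoff of the control wells' mean inhibition plus 3 SD, cut at about 5.5% in these data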;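 note: 0% = DMSO wells median and 100% = median of wells with control inhibitor compound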
#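 Material: T. brucei methionyl-tRNA synthetase, purified; reagent: substrates ATP, L-methionine and bulk Escherichia coli tRNA; dosing: 11.9 µM single point; timing: 15 min plus 2 h at 25 °C; detection: luminescence of leftover ATP; evaluation: % inhibition; control set: DMSO-only wells as low control; replicates: singlicate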
# GC-A act: GC-A (human) enzyme activation | P16066 | HEK293 GC-A cells, cGMP TR-FRET, EC30 ANP; 0% at EC30 ANP, 100% saturating ANP | activation, % at 10 µM | hit rate 0.14% among 370,000 | AID 1671463; in the data active = activation above about 40%
# Target sequence (P16066 whole entry, looked up): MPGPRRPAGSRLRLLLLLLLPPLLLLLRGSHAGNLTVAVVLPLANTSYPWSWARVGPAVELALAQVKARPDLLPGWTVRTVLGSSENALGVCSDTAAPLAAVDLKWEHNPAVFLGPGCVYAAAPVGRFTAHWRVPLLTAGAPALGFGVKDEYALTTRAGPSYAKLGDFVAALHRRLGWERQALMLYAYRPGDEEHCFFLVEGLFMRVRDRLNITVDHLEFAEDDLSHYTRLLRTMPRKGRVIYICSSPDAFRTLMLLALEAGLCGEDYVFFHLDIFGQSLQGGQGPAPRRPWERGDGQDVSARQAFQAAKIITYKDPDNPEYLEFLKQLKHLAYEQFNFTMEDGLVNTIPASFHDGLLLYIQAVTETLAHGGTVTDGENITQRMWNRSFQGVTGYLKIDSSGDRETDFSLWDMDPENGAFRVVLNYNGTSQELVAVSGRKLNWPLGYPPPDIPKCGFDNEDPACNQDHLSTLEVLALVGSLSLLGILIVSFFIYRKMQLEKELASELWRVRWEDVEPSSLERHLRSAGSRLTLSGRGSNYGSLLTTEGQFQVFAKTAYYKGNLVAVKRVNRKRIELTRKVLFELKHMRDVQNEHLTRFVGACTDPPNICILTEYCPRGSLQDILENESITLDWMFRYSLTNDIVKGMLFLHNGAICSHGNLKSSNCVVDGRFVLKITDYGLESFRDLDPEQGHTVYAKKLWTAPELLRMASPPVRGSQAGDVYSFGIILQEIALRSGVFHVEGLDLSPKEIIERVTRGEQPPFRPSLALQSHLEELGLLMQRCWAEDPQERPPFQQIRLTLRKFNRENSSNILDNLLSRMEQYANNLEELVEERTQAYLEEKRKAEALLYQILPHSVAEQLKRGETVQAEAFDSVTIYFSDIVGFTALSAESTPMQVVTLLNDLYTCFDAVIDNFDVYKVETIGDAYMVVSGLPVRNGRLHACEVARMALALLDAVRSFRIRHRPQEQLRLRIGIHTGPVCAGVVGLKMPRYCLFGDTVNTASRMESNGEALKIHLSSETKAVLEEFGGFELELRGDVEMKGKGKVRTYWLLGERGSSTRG
# Bfl-1 A1 inh: inhibitors of the anti-apoptotic protein A1, read as caspase activation; hit rate 0.066% among 330,000; caspase activation, % (concentration not given with the values); MEF A1-2A-BIM cells, Caspase-Glo 3/7 luminescence, 3 h; percent of clofoctol response, vehicle zero;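 active = over half of replicate activation scores above 10%, or exactly half above 10 with the replicate mean above 10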
# MT1-MMP act inh: MT1-MMP (human) activation inhibition | hit rate 0.061% among 360,000 | GFP/RFP ratio change, % at 20 µM | HT1080 RFP-PRO-GFP cells, GFP/RFP ratio fluorescence, overnight; percent of plate control window, DMSO zero;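 active = GFP/RFP ratio change of at least 30% with cell ATP level not reduced by more than half and red fluorescence within 50% of control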
#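 system = RFP-PRO-GFP reporter HT1080 cells | dosing = 20 µM single dose, 1% DMSO | timing = overnight cell settling, then overnight compound exposure, 37 °C, 5% CO2 | read-out basis = GFP/RFP fluorescence ratio | controls = DMSO and RFP-L50D-GFP cell wells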
# NPR2 activator: GC-B (human) receptor activation | P20594 | HEK293-GC-B cells, CNP EC30, cGMP TR-FRET; 0% at EC30 CNP, 100% saturating CNP | activation, % at 10 µM | hit rate 0.11% among 370,000 | AID 1920062;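 active = activation at 10 µM reaching about 35% in either raw or pattern-adjusted values, limit read from the data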
# SKN-1 block: blocks SKN-1 activity in C. elegans; C. elegans VP596 Pgst-4::GFP/RFP ratio, acrylamide-induced, 24 h; inhibition, % at 21.8 µM; hit rate 0.49% among 360,000;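 active = interference check ratio from 0.5 to 1.5 plus GFP to RFP signal ratio inhibition reaching or exceeding a fixed threshold, cut at about 30% in these data, passing the limit was not always enough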
# TbMetRS confirm: confirmation of Trypanosoma brucei MetRS inhibitors; T. brucei MetRS enzyme, luminescence (ATP depletion); hit rate 93% among 1,400; shares compounds with Tb MetRS inh; inhibition, % at 11.9 µM; AID 624412; in the data active = inhibition above about 7%
# Jurkat cytotox: kills Jurkat cells in T. brucei MetRS counterscreen; Jurkat cells viability, ATP luminescence; hit rate 12% among 1,400; inhibition, % at 8.3 µM; shares compounds with Tb MetRS inh; in the data active = inhibition above about 15%;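 note: 0% = vehicle and 100% = reference inhibitor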
# TbMetRS FP orth: inhibits T. brucei methionyl tRNA synthetase in orthogonal FP test. AID 651607. hit rate 44% among 1,400. inhibition, % at 11.9 µM. purified T. brucei MetRS, fluorescence polarization. shares compounds with Tb MetRS inh; in the data active = inhibition above about 17%;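 note: 0% = vehicle wells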
# Starred values were filed as active, the others as inactive; / = not tested or not shown; ! = a repeat was not active.
SMILES,Tb MetRS inh,GC-A act,Bfl-1 A1 inh,MT1-MMP act inh,NPR2 activator,SKN-1 block,TbMetRS confirm,Jurkat cytotox,TbMetRS FP orth
O=C(NNC(=O)c1ccc(Cl)cc1Cl)Nc1ccccc1,3,3,1,8,-3,4,/,/,/
CC(Oc1ccc2c(-c3ccccc3)cc(=O)oc2c1)C(=O)NC(Cc1c[nH]c2ccc(O)cc12)C(=O)O (stereo not drawn),7.4*,2,0,-4,-7,3,17*,-4,7
COCCCNC(=O)C[C@H]1C[C@@]2(C(=O)OC)C(=C[C@H](C3CCCC3)O[C@@H]2C)N(CCC2=CCCCC2)C1=O,/,-1,/,/,0,/,/,/,/
O=C(O[C@H]1CC[C@@]23CCCN2C(=O)CCC[C@H]3C1)N1CCOCC1,/,-6,/,/,-7,/,/,/,/
COc1ccccc1C(=O)N1CCCC(c2nc(-c3cccs3)no2)C1 (stereo not drawn),/,2,/,/,-2,/,/,/,/
O=C(CSc1nc2cc3ccccc3cc2[nH]1)Nc1ccc(F)cc1,22*,-4,1,-3,-13,5,28*,7,23*
OC(c1ccc(Cl)c(F)c1)c1ncc(-c2ccc(Cl)cc2)[nH]1 (stereo not drawn),5.8*,0,/,4,1,10,41*,8,17
O=[N+]([O-])c1ccc(CN2CCN(Cc3c[nH]c4ccccc34)CC2)cc1,6.2*,-8,0,1,-3,3,19*,10,6
O=C(Nc1ccc(NC(=O)c2ccco2)c(Cl)c1)c1ccccc1,-1,3,-6,-5,-5,5,/,/,/
NC(=NCc1ccccc1)NN=Cc1ccnc2ccccc12,7.1*,-10,/,4,-14,0,10*,12,7
CCOc1ccc(-n2c(COc3ccc(C)cc3)nnc2SCC(=O)Nc2ccc(F)c(F)c2)cc1,/,-2,/,/,-1,/,/,/,/
COCCCN1C(=O)[C@H](CC(=O)NCc2ccccc2)[C@]2(C(=O)OC)CCCCC=C12,/,4,/,/,1,/,/,/,/
Cc1cc(N2CCC[C@@H]2C)nc2ccccc12,/,7,/,/,-8,/,/,/,/
Cc1ccc(CSc2nnc(-c3n[nH]c4c3CCC4)n2N)cc1,/,-4,/,/,-2,/,/,/,/
Nc1nc(Nc2ccccc2)nc2ccccc12,19*,-1,-13,43,0,-7,31*,20*,18*
COc1ccc(C(=O)C2(C(=O)Nc3cc(C)cc(C)c3)CC(c3ccccc3C(F)(F)F)=NO2)cc1 (stereo not drawn),/,-2,/,/,-1,/,/,/,/
O=C(N/N=C/c1ccco1)c1cc2ccccc2o1,0,0,0,2,-5,2,/,/,/
CCO[C@H]1OC(C(=O)NCc2nc3ccccc3[nH]2)=C[C@@H](c2ccc(C(F)(F)F)cc2)[C@@H]1CCCO,11*,0,0,4,7,7,35*,6,12
Cc1nc2ccc(S(=O)(=O)NCC(=O)NCc3ccc(F)cc3)cc2s1,/,3,/,/,3,/,/,/,/
Fc1ccc(F)c(CNc2ncnc3cc(Cl)ccc23)c1,7.3*,9,0,0,1,-2,21*,14,10
O=C(NCC(O)COc1ccc([N+](=O)[O-])cc1)Nc1ccccc1 (stereo not drawn),42*,-3,0,2,1,-1,62*,2,41*
O=C(NCCc1nc2ccccc2n1C/C=C/c1ccccc1)C1CCCCC1,/,-21,/,/,-26,/,/,/,/
O=C(NNC(=O)c1ccc(-n2cncn2)c([N+](=O)[O-])c1)c1cccc(Cl)c1,35*,0,-5,4,2,10,59*,6,31*
